# Shown are actives, neighbours in structure and some others; about 3.5% of the full set was active somewhere.
# MrgX1 allo act = human MrgX1 positive allosteric modulation, primary screen. Q96LB2. MrgX1-HEK293, Fluo-4 calcium flux, FDSS; hits give high values. B-score at 10 µM. hit rate 0.63% among 310,000;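 active means plate-corrected calcium response at least 3 library SD above typical, normal starting fluorescence, not activating the receptor alone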;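 further: compound read alongside a low EC10 to EC30 dose of BAM8-22 agonist; peak minus trough fluorescence over baseline measured at the second addition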
# Target sequence (Q96LB2 whole entry, looked up): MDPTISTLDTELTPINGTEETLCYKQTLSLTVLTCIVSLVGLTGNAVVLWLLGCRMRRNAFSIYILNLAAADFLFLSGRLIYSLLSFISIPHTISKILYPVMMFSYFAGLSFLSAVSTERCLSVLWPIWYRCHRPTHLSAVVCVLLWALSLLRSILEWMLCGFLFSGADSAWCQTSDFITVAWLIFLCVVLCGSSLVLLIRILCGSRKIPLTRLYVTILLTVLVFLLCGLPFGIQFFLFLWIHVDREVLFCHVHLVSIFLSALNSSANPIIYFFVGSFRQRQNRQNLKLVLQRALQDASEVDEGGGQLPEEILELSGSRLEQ
# MrgX1 antag = human MrgX1 receptor antagonism, primary screen | hit rate 1.3% among 310,000 | B-score at 10 µM | AID 588676 | MRGX1-HEK293 calcium flux, Fluo-4, BAM8-22 antagonism; hits give low values | Q96LB2;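 active means calcium-response B-score plate-corrected more than 3 library SD below zero, starting fluorescence within 5 deviations, no agonist response on first addition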;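 further: peak minus trough fluorescence over baseline after final BAM8-22 challenge near maximal dose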
# MrgX1 ag = human MrgX1 receptor agonism, primary screen; MrgX1-HEK293 cells, Fluo-4 calcium fluorescence, agonist mode; hits give high values; B-score at 10 µM; hit rate 0.44% among 310,000;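 active means calcium response B-score plate-corrected fluorescence ratio at least 3 library SD, with starting fluorescence B-score inside 5 SD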
#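 Material: MrgX1-expressing HEK293 cells; input: 15,000 cells per well; doses: test compound given as first of three sequential additions; schedule: overnight plating before 1 h dye loading; technique: Fluo-4 NW calcium-flux fluorescence, kinetic read; evaluation: baseline-normalised fluorescence change ratio, B-scored; control set: plate-wise positive and negative controls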
# RGS4 block = human RGS4 inhibition. P49798. HEK293 M3R/RGS4 inducible, Fluo-4 calcium flux; hits give high values; triggered by carbachol at its EC20. B-score at 10 µM. hit rate 0.45% among 310,000. AID 463165;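 active means B-score, a plate-corrected calcium signal, over three deviations above library mean, with baseline fluorescence within five deviations of library mean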;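 further: RGS4 expression induced by doxycycline in cells with stable M3 receptor; B-score is computed from the integrated fluorescence ratio over baseline after carbachol; higher B-score means a larger calcium signal and so more RGS4 inhibition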
# Target sequence (P49798 whole entry, looked up): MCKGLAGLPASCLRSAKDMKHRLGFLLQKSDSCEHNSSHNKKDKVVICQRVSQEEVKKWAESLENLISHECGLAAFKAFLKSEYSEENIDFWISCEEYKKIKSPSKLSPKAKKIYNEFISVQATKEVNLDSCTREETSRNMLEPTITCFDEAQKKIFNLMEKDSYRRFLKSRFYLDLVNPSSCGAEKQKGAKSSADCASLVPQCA
# RGS4 act = RGS4 potentiation or activation. hit rate 0.92% among 310,000. B-score at 10 µM. HEK293 M3R/inducible RGS4, carbachol calcium flux Fluo4; hits give low values;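 active means B-score of the integrated calcium signal more than 4 SD below the library mean, with starting fluorescence not abnormally high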;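 further: negative B-score means reduced calcium response which marks RGS4 activation or potentiation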
#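 test system = M3R-expressing HEK293 line, RGS4 induced by doxycycline | probe or stimulus = carbachol at ECmax as muscarinic agonist stimulus | timing = dye loading 30 min 37 °C, buffer rest 30 min RT | signal = calcium dye Fluo4 fluorescence | evaluation = B score from integrated fluorescence ratio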
# MrgX1 allo conf = human MrgX1 positive allosteric modulation, re-confirmation | MrgX1-HEK293, Fluo-4 calcium fluorescence, FDSS | hit rate 13% among 1,200 | activation (ratio percentage), % at 10 µM | shares compounds with MrgX1 allo act;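 active means ratio at least 3 SD above the weak peptide control, stable starting fluorescence, no direct agonism earlier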;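 further: compound followed by low BAM8-22 agonist challenge near EC20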
# MrgX1 ant reconf = human MrgX1 receptor antagonism, re-confirmation screen. hit rate 19% among 2,300. shares compounds with MrgX1 antag. remaining BAM8-22 calcium response % of control (hits give low values), % at 10 µM. MrgX1-HEK293, BAM8-22 calcium flux, Fluo-4; hits give low values. AID 602420;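 active means remaining agonist calcium response no higher than 100% minus 3 SD of agonist-only control wells, with starting fluorescence near control levels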;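 further: agonist BAM8-22 given at a near maximal EC90 to ECmax level; peak minus minimum fluorescence divided by baseline after agonist addition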
# HEK293 Ca flux = counter-screen for MrgX1 antagonists: effect in parental HEK293 cells. shares compounds with MrgX1 antag. Fluo-4 calcium fluorescence, FDSS. fluorescence ratio F(max-min)/F0 at 10 µM. hit rate 2% among 4,000;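 active means duplicate-averaged calcium fluorescence ratio at least three times the standard deviation of buffer wells, a nonspecific response in parental cells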
# HEK293 Ca counter = activity in parental HEK293 cells without MrgX1; shares compounds with MrgX1 antag; hit rate 0.4% among 4,000; fluorescence ratio F(max-min)/F0 at 10 µM; AID 624114; parental HEK293 calcium flux, Fluo-4 fluorescence ratio; hits give high values;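 active means calcium fluorescence ratio, averaged over duplicates, at least 3 SD of the buffer-well ratio, meaning a nonspecific response in receptor-free cells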;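 further: untransfected parental HEK293 lacking MrgX1 used as counterscreen for MrgX1 allosteric activators; fluorescence change taken during the second addition on a kinetic imager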
# HEK293 Ca cntr2 = activity in parental HEK293 cells lacking MrgX1 receptor | hit rate 8.7% among 4,000 | AID 624115 | shares compounds with MrgX1 antag | Fluo-4 calcium fluorescence (FDSS); hits give high values | fluorescence ratio F(max-min)/F0 at 10 µM;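 active means calcium fluorescence ratio at least three times the spread of buffer wells, meaning a non-specific response in parental cells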
# A number is an active result; n = inactive; x = no result shown.
SMILES,MrgX1 allo act,MrgX1 antag,MrgX1 ag,RGS4 block,RGS4 act,MrgX1 allo conf,HEK293 Ca flux,HEK293 Ca counter,HEK293 Ca cntr2,others
CCOC(=O)c1c(C)nc(-c2ccccc2)nc1N,7.4,n,n,n,n,n,n,n,n,
CC(C)NC(=O)CSc1nc(Cc2ccccc2)nc2ccccc12,n,n,n,n,n,x,x,x,x,
O=c1oc2ccccc2cc1-c1nnc(-c2cccc(Br)c2)o1,n,n,n,n,n,x,x,x,x,
Cc1c(CNCCCc2ccccc2)c(C(=O)O)c(C)n1Cc1ccccc1,n,n,n,n,n,x,x,x,x,
COC(=O)C1CCN(c2cc(Cl)nc(N)n2)CC1,8.1,n,n,n,n,n,n,n,n,
COC(=O)C(CC(=O)c1ccc(Cl)cc1)c1ccc(C(C)C)cc1 (stereo not drawn),7.1,n,n,n,n,n,n,n,n,
COC1(c2cc(-c3ccccc3)nc(N)n2)CCCCC1,31,n,n,n,n,28%,n,n,n,
COc1ccc(C(C)=O)cc1Cn1cnc2c(cnn2C)c1=O,11.4,n,n,n,n,n,n,n,n,
Cc1ccccc1-n1nc(C(=O)c2cccs2)cc(-c2nc3ccccc3[nH]2)c1=N,n,n,n,n,n,x,x,x,x,
CC(Oc1ccc(F)cc1)C(=O)Nc1ccccc1N1CCCCC1 (stereo not drawn),12,n,n,n,n,n,n,n,n,
CCOc1ccc(C(=O)N2CCc3ccccc32)cc1OCC,n,n,n,n,n,x,x,x,x,
COc1cc(/C=C2\C(=N)N3N=C(S(C)(=O)=O)SC3=NC2=O)ccc1OCCOc1ccccc1C,n,n,n,n,n,x,x,x,x,
COc1cccc(OC)c1C(=O)Nc1ccccc1N1CCCC1,n,n,n,n,n,x,x,x,x,
NC1=NC[C@H](Cc2ccc(O)cc2)N1CCCCC1CCCCC1,9.3,n,n,n,n,n,n,n,n,
COc1ccc(N/C(C)=C/C(=S)Nc2ccccc2)cc1,27,n,n,n,n,n,n,n,n,
Clc1ccc(-c2cc3ccccc3nc2N2CCOCC2)cc1,10.8,n,n,n,n,n,n,n,n,
Cc1cc(C)c(C#N)c(Sc2ccc(N)cc2)n1,12,n,n,n,n,n,n,n,n,
Cc1ccc(OCC(=O)Nc2ccccc2N2CCOCC2)c(C)c1,9.9,n,n,n,n,n,n,n,n,
Cc1c(Br)c(C(F)(F)F)nn1CC(=O)NCCCn1ccnc1,n,n,n,n,n,x,x,x,x,
COc1cc(/C=C2\C(=O)NN(c3ccccc3)C2=O)ccc1OCC(N)=O,n,n,n,n,n,x,x,x,x,
COc1ccc(-c2cc(C(F)(F)F)nc(SCC(=O)Nc3ccc4c(c3)OCO4)n2)cc1,9.2,n,n,n,n,n,n,n,n,
NS(=O)(=O)c1cc(C(=O)NCCc2ccccn2)ccc1Cl,21,n,n,n,n,n,n,n,n,
CC(C)(C)c1ccc(-c2noc(-c3ccc4c(c3)CCO4)n2)cc1,7.41,-5.01,n,n,n,n,n,n,n,MrgX1 ant reconf=n
CC12CCC(C(=O)Nc3nccs3)(OC1=O)C2(C)C (stereo not drawn),n,n,n,n,n,x,x,x,x,
Cc1cc2c(c(SCC(=O)N(C)c3ccccc3)n1)C(=O)OC2,n,n,n,n,n,x,x,x,x,
SMILES,MrgX1 allo act,MrgX1 antag,MrgX1 ag,RGS4 block,RGS4 act,MrgX1 allo conf,HEK293 Ca flux,HEK293 Ca counter,HEK293 Ca cntr2,others
COc1ccc(S(=O)(=O)n2nc(OC(C)=O)cc2N(C(C)=O)C(C)=O)cc1,13.2,n,n,n,n,n,n,n,n,
O=C(c1ccc([N+](=O)[O-])cc1)N1CCSC1c1ccccc1 (stereo not drawn),n,n,n,n,n,x,x,x,x,
CC(C)CC(=O)NCc1ccc(F)cc1,n,n,n,n,n,x,x,x,x,
COCC(=O)Nc1ncc(S(=O)(=O)c2ccc([N+](=O)[O-])cc2)s1,n,n,n,n,n,x,x,x,x,
CCOC(=O)c1cn[nH]c1C(F)(F)F,n,n,n,n,n,x,x,x,x,
O=C(Nc1ccc(S(=O)(=O)N2CCCC2)cc1)c1ccc(OCC2CCCO2)cc1 (stereo not drawn),n,n,n,n,n,x,x,x,x,
Cc1ccccc1CCNC(=O)Cn1ccc2cc(S(=O)(=O)N3CCCC3)ccc21,7.15,n,n,n,n,n,n,n,n,
NCCCC[C@H]1CN=C(N)N1CCc1cccc2ccccc12,33,n,n,n,n,n,n,n,n,
COc1ccc(-c2csc3nc(C)nc(N4CCN(C(C)=O)CC4)c23)cc1OC,n,n,n,n,n,x,x,x,x,
CC(NS(=O)(=O)/C=C/c1ccccc1)C(=O)O (stereo not drawn),10,n,n,n,n,n,n,n,n,
Cc1cccc(OCC(=O)Nc2ccccc2N2CCCC2)c1C,26,n,n,n,n,25%,n,n,n,
CC1(C)Cc2cccc(Oc3ccc(S(=O)(=O)N4CCCCC4)cn3)c2O1,11.3,n,n,n,n,n,n,n,n,
O=C(N/N=C/c1cccc([N+](=O)[O-])c1)c1ccc(CN2CCOCC2)cc1,n,n,n,n,n,x,x,x,x,
CC/C(=C\C(=O)c1cccnc1)Nc1ccc(C)c(C)c1,8.7,n,n,n,n,n,n,n,n,
COC(=O)CN1C(=O)C2(C(C#N)=C(N)Oc3c2c(C)nn3-c2ccccc2)c2ccccc21 (stereo not drawn),7.4,n,n,n,n,n,n,n,n,
CC(=O)N(CCc1ccccc1)Cc1cc2ccc(C)c(C)c2[nH]c1=O,8.6,n,n,n,n,2.4%,n,n,n,
CCC(=O)OCCNc1cc(Sc2nc3ccccc3s2)c2nonc2c1[N+](=O)[O-],n,n,n,n,n,x,x,x,x,
Nc1nc(CCl)nc(N(c2ccccc2)c2ccccc2)n1,10.1,n,n,n,n,n,n,n,n,
O=C(NCCc1csc(-c2cccnc2)n1)c1ccc(Cl)cc1,n,n,n,n,n,x,x,x,x,
CCOC(=O)CNC(=O)CSc1nc(-c2ccc(OC)cc2)ns1,11.9,n,n,n,n,n,n,n,n,
CCC1=C(OC(=O)N(CC)CC)N2C(=O)OC(=NCCOC)[C@]2(Cc2ccccc2)[C@H]2C1=CC[C@H]1C(=O)NC(=O)[C@H]12,n,n,n,n,n,x,x,x,x,

# Screening data deposited in PubChem BioAssay by Johns Hopkins Ion Channel Center.
